From article PMC3786212 (Structure (London, England : 1993), 2012) come the findings set out here.

Test [1] addresses UBE2F^NAc, N-terminally acetylated UBE2F (human) (UniProt Q969M7). Briefly: ITC. (Isothermal titration calorimetry measures the heat released or taken up as one component is titrated into another.)
The target of test [2] is DCNL1^P (DCNL1 PONY domain) (Homo sapiens, UniProt Q96GG9). The test can be described thus: ITC binding to DCNL1 PONY domain. The settings on record: full-length UBE2F protein, pH 7.0, 16 °C. The method, boiled down:
(§1)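 Buffer-matched by NAP-5 desalting into 25 mM HEPES, 125 mM NaCl, 1 mM BME, pH 7.0. N-terminally acetylated UBE2F in cell at 100 µM final, 16 °C. PONY domain (1 mM) injected as 2.5 µl, 5 s injections at 3 min intervals. Heats and Kd from fits of integrated data. At least two independent runs; values from one run.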

For test [3], the target named is DCNL2^P (DCNL2 PONY domain) (Homo sapiens, UniProt Q6PH85). Briefly: ITC binding to DCNL2 PONY domain. The settings on record: full-length UBE2F protein, pH 7.0, 16 °C. The method, boiled down:
as §1

Test [4] addresses T1, DCNL4^P (DCNL4 PONY domain) (Homo sapiens, UniProt Q92564).
T1 sequence (Q92564 101-287 limits assumed): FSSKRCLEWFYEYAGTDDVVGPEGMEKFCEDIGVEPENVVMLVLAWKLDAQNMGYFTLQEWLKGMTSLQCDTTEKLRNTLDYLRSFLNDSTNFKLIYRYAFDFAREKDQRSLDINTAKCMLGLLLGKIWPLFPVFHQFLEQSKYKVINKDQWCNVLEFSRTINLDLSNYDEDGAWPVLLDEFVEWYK
The test can be described thus: ITC binding to DCNL4 PONY domain. The settings on record: full-length UBE2F protein, pH 7.0, 16 °C. The method, boiled down: as §1

For test [5], the target named is T2, DCNL5^P (DCNL5 PONY domain) (Homo sapiens, UniProt Q9BTE7).
T2 sequence (Q9BTE7 46-232 limits assumed): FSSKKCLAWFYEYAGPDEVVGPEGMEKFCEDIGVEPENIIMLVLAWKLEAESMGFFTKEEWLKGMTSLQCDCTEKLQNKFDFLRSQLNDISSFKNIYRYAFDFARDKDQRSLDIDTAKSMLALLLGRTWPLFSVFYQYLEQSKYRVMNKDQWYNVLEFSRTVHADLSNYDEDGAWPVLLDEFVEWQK
The test can be described thus: ITC binding to DCNL5 PONY domain. The settings on record: full-length UBE2F protein, pH 7.0, 16 °C. The procedure, abridged: as §1

Chain of DCNL1^P (DCNL1 PONY domain) (Q96GG9 60-248 limits assumed): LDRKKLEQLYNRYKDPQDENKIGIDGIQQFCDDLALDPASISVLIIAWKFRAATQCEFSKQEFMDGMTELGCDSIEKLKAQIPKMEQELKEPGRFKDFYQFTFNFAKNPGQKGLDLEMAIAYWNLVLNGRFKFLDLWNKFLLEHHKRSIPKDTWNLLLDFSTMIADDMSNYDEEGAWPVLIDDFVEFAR
Chain of DCNL2^P (DCNL2 PONY domain) (Q6PH85 60-248 limits assumed): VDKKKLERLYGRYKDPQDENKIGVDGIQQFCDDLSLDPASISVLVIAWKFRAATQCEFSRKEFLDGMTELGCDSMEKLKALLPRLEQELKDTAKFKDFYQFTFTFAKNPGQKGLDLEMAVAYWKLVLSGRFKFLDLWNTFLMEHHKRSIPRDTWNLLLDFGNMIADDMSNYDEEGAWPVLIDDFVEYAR

Take “DCNL2 PONY domain (DCNL2^P) (from UniProt Q6PH85 62-259) (domain or fragment)”: the fold decrease in binding against DCNL3^P in test [1] was 5 fold.
Same read-out and setting: next, “DCNL1 PONY domain (DCNL1^P) (from UniProt Q96GG9 62-259) (domain or fragment)”: 5 fold.
As to “DCNL3 PONY domain (DCNL3^P) (from UniProt Q8IWE4 86-304) (domain or fragment)”, the Kd in test [1] amounted to 1 µM.

B1: UBE2F^NAc: N-terminally acetylated human UBE2F, NEDD8 E2, expressed in insect cells (protein)
chain: MLTLASKLKRDDGLKGSRTAATASDSTRRVSVRDKLLVKEVAELEANLPCTCKVHFPDPNKLHCFQLTVTPDEGYYQGGKFQFETEVPDAYNMVPPKVKCLTKIWHPNITETGEICLSLLREHSIDGTGWAPTRTLKDVVWGLNSLFTDLLNFDDPLNIEAAEHHLRDKEDFRNKVDDYIKRYAR
modifications: N-terminal methionine retained and N-terminally acetylated; left off: His tag, C-terminal, state not stated
Turning to B1, the “fold decrease in binding relative to DCNL3^P” value in test [2] and in test [3] was 5 fold throughout. Further, the Kd entry in test [4] and in test [5] was “too high for us to measure” each time.

B2: unacetylated UBE2F: UBE2F prepared in E. coli as SUMO fusion, unacetylated N-terminal Met (protein)
chain: B1 chain
modifications: left off: SUMO, N-terminal, cleaved
B2: the “binding (ITC)” value in test [2] and in test [3] was “could not measure binding” each time. For the same molecule, the Kd entry in test [4] and in test [5] was “could not measure binding” each time.

What is called Kd is the concentration at which binding is half-saturated. Read a low Kd as tighter binding.
